Tests used:
[1] = biological target: Tyrosine-protein kinase ABL1 (Homo sapiens) (UniProt P00519); test: Inhibition of ABL (unknown origin) assessed as remaining enzyme activity at 10 uM by radioactive [33P]-ATP filter binding assay
Procedure, shortened: (§1)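 A single 10 µM concentration was tested across a 140-kinase panel. Activity was measured by a radioactive 33P-ATP filter-binding assay run at the International Center for Kinase Profiling, University of Dundee.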

[2] = biological target: Mitogen-activated protein kinase 9 (Homo sapiens) (UniProt P45984); test: Inhibition of JNK2 (unknown origin) assessed as remaining enzyme activity at 10 uM by radioactive [33P]-ATP filter binding assay
Mitogen-activated protein kinase 9 (Homo sapiens), sequence (P45984 whole entry, looked up): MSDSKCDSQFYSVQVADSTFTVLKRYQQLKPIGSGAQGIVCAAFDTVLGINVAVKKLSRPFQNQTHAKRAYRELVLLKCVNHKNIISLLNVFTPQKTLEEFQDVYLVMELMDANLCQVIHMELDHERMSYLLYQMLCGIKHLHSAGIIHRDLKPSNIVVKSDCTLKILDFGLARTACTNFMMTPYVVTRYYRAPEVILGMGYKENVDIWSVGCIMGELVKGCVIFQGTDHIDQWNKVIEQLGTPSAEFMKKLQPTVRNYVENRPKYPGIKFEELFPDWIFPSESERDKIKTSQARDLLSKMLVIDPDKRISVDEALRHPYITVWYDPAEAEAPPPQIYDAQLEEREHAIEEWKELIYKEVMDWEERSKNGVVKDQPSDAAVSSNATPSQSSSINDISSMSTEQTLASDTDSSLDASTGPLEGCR

[3] = biological target: Serine/threonine-protein kinase OSR1 (Homo sapiens) (UniProt O95747); test: Inhibition of OSR1 (unknown origin) assessed as remaining enzyme activity at 10 uM by radioactive [33P]-ATP filter binding assay
[4] = Induction of cell cycle arrest in human Mahlavu cells assessed as accumulation at S phase at cytotoxic IC50 level after 48 hrs by propidium iodide staining based FACS method; type: functional
[5] = Cytotoxicity against human HuH7 cells after 72 hrs by SRB assay; type: functional, cell-based; details: Huh-7, 72 h
Procedure, shortened: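 Cells kept in DMEM with 10% FCS and penicillin/streptomycin at 37°C, 5% CO2. 2000–3000 cells/well were seeded, and medium was refreshed the next day. DMSO solutions were added over 2.5–40 µM with matched DMSO-only controls for 72 h. Cells were then TCA-fixed, stained with 0.4% SRB in 1% acetic acid, solubilized in 10 mM Tris pH 8 and read at 515 nm. Data were normalized to DMSO wells and expressed as mean ±SD.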

[6] = biological target: NUAK family SNF1-like kinase 1 (Homo sapiens) (UniProt O60285); test: Inhibition of NUAK1 (unknown origin) assessed as remaining enzyme activity at 10 uM by radioactive [33P]-ATP filter binding assay
[7] = biological target: Mitogen-activated protein kinase 8 (Homo sapiens) (UniProt P45983); test: Inhibition of JNK1 (unknown origin) assessed as remaining enzyme activity at 10 uM by radioactive [33P]-ATP filter binding assay
Mitogen-activated protein kinase 8 (Homo sapiens), sequence (P45983 whole entry): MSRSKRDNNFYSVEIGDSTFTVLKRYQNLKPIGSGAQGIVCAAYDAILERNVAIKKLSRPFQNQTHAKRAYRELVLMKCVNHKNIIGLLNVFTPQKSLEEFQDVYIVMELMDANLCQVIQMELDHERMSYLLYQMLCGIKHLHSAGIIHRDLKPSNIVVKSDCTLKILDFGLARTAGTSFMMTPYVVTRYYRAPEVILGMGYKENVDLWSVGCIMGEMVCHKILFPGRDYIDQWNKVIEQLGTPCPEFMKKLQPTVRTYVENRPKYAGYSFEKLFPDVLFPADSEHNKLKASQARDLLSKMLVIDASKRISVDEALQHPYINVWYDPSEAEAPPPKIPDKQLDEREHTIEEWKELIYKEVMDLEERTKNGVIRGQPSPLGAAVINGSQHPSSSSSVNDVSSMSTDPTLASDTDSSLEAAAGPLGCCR

[8] = Induction of cell cycle arrest in human HuH7 cells assessed as accumulation at G2/M phase at cytotoxic IC50 level after 48 hrs by propidium iodide staining based FACS method; type: functional, Huh-7
Procedure, shortened: (§2)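 Huh7 cells were seeded at 150,000–300,000 per 100-mm dish and left 24 h. […] Cells were stained with a propidium iodide-containing cell cycle reagent, and subG1, G0/G1, S and G2/M fractions were scored by flow cytometry.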

[9] = biological target: Tau-tubulin kinase 1 (Homo sapiens) (UniProt Q5TCY1); test: Inhibition of TTBK1 (unknown origin) assessed as remaining enzyme activity at 10 uM by radioactive [33P]-ATP filter binding assay
[10] = biological target: Testis-specific serine/threonine-protein kinase 1 (Homo sapiens) (UniProt Q9BXA7); test: Inhibition of TSSK1 (unknown origin) assessed as remaining enzyme activity at 10 uM by radioactive [33P]-ATP filter binding assay
[11] = biological target: Vascular endothelial growth factor receptor (Homo sapiens) (UniProt P17948+P35916+P35968); test: Inhibition of VEGFR (unknown origin) assessed as remaining enzyme activity at 10 uM by radioactive [33P]-ATP filter binding assay; type: protein assay
[12] = Induction of cell cycle arrest in human Mahlavu cells assessed as accumulation at G2/M phase at cytotoxic IC50 level after 48 hrs by propidium iodide staining based FACS method; type: functional
[13] = biological target: Calcium/calmodulin-dependent protein kinase type 1 (Homo sapiens) (UniProt Q14012); test: Inhibition of CAMK1 (unknown origin) assessed as remaining enzyme activity at 10 uM by radioactive [33P]-ATP filter binding assay; procedure, shortened: as §1
Calcium/calmodulin-dependent protein kinase type 1 (Homo sapiens), sequence (Q14012 whole entry, looked up): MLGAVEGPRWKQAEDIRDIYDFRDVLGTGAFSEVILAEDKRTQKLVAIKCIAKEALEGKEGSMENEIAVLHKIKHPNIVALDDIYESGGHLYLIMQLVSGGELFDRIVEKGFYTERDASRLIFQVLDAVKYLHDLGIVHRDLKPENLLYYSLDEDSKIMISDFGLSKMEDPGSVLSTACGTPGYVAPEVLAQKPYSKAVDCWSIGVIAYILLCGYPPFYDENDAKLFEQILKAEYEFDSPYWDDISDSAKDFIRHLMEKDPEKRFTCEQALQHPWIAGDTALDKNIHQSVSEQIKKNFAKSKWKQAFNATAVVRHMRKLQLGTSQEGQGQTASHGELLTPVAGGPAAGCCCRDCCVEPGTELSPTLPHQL

[14] = biological target: Maternal embryonic leucine zipper kinase (Homo sapiens) (UniProt Q14680); test: Inhibition of MELK (unknown origin) assessed as remaining enzyme activity at 10 uM by radioactive [33P]-ATP filter binding assay
[15] = biological target: Mitogen-activated protein kinase 14 (Homo sapiens) (UniProt Q16539); test: Inhibition of p38alpha (unknown origin) assessed as remaining enzyme activity at 10 uM by radioactive [33P]-ATP filter binding assay
Mitogen-activated protein kinase 14 (Homo sapiens), sequence (Q16539 whole entry): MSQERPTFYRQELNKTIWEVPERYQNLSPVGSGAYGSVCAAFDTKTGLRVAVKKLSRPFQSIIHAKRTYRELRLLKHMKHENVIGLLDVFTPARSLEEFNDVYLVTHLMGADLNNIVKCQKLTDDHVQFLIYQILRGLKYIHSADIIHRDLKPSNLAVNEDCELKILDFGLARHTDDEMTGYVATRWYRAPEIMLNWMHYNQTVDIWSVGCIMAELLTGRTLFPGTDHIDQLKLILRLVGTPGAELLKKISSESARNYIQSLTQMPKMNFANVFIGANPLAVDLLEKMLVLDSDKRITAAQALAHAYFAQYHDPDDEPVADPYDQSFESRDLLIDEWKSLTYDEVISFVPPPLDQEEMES

[16] = Induction of cell cycle arrest in human HuH7 cells assessed as accumulation at S phase at cytotoxic IC50 level after 48 hrs by propidium iodide staining based FACS method; type: functional, Huh-7; procedure, shortened: as §2
[17] = biological target: Misshapen-like kinase 1 (Homo sapiens) (UniProt Q8N4C8); test: Inhibition of MINK1 (unknown origin) assessed as remaining enzyme activity at 10 uM by radioactive [33P]-ATP filter binding assay
Misshapen-like kinase 1 (Homo sapiens), sequence (Q8N4C8 whole entry, looked up): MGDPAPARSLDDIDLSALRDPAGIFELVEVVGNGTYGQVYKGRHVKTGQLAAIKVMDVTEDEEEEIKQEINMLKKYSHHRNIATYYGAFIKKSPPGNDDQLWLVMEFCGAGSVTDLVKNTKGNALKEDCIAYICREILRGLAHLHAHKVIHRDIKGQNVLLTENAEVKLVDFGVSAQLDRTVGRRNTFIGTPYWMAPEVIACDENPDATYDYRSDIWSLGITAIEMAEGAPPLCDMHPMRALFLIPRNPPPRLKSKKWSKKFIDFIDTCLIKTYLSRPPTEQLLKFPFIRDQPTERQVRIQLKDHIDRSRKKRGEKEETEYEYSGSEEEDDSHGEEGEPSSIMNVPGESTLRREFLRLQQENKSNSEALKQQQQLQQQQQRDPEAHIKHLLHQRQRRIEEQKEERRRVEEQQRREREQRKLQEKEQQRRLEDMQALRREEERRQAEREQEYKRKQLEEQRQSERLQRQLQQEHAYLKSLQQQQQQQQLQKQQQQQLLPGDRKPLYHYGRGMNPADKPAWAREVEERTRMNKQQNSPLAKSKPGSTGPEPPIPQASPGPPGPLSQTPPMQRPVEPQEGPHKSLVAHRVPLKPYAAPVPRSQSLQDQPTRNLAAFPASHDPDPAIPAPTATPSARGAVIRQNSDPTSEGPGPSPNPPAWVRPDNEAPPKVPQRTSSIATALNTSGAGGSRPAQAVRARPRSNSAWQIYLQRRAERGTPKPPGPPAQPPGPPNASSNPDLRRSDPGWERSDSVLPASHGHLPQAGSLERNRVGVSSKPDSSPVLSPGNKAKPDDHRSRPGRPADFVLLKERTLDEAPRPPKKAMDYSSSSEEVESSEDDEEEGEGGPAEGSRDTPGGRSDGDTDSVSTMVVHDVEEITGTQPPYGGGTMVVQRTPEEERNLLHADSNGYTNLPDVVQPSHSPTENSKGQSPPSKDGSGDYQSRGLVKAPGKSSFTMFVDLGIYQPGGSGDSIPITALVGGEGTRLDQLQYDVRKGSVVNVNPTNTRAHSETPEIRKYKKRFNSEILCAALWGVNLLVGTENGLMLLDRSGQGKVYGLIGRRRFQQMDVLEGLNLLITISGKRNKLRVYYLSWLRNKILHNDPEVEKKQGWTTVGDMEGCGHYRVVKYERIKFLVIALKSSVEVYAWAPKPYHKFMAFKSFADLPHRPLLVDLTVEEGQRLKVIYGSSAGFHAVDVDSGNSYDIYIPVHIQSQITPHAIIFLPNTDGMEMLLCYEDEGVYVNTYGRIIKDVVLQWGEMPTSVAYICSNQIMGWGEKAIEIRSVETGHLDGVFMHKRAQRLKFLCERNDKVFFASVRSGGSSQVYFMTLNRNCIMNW

[18] = biological target: MAP kinase-activated protein kinase 5 (Homo sapiens) (UniProt Q8IW41); test: Inhibition of PRAK (unknown origin) assessed as remaining enzyme activity at 10 uM by radioactive [33P]-ATP filter binding assay
[19] = biological target: Casein kinase II (Homo sapiens) (UniProt P67870+P68400+P19784); test: Inhibition of CK2 (unknown origin) assessed as remaining enzyme activity at 10 uM by radioactive [33P]-ATP filter binding assay; type: protein-complex assay; procedure, shortened: as §1
[20] = biological target: Homeodomain-interacting protein kinase 1 (Homo sapiens) (UniProt Q86Z02); test: Inhibition of HIPK1 (unknown origin) assessed as remaining enzyme activity at 10 uM by radioactive [33P]-ATP filter binding assay
[21] = biological target: Death-associated protein kinase 1 (Homo sapiens) (UniProt P53355); test: Inhibition of DAPK1 (unknown origin) assessed as remaining enzyme activity at 10 uM by radioactive [33P]-ATP filter binding assay; procedure, shortened: as §1
Death-associated protein kinase 1 (Homo sapiens), sequence (P53355 whole entry, looked up): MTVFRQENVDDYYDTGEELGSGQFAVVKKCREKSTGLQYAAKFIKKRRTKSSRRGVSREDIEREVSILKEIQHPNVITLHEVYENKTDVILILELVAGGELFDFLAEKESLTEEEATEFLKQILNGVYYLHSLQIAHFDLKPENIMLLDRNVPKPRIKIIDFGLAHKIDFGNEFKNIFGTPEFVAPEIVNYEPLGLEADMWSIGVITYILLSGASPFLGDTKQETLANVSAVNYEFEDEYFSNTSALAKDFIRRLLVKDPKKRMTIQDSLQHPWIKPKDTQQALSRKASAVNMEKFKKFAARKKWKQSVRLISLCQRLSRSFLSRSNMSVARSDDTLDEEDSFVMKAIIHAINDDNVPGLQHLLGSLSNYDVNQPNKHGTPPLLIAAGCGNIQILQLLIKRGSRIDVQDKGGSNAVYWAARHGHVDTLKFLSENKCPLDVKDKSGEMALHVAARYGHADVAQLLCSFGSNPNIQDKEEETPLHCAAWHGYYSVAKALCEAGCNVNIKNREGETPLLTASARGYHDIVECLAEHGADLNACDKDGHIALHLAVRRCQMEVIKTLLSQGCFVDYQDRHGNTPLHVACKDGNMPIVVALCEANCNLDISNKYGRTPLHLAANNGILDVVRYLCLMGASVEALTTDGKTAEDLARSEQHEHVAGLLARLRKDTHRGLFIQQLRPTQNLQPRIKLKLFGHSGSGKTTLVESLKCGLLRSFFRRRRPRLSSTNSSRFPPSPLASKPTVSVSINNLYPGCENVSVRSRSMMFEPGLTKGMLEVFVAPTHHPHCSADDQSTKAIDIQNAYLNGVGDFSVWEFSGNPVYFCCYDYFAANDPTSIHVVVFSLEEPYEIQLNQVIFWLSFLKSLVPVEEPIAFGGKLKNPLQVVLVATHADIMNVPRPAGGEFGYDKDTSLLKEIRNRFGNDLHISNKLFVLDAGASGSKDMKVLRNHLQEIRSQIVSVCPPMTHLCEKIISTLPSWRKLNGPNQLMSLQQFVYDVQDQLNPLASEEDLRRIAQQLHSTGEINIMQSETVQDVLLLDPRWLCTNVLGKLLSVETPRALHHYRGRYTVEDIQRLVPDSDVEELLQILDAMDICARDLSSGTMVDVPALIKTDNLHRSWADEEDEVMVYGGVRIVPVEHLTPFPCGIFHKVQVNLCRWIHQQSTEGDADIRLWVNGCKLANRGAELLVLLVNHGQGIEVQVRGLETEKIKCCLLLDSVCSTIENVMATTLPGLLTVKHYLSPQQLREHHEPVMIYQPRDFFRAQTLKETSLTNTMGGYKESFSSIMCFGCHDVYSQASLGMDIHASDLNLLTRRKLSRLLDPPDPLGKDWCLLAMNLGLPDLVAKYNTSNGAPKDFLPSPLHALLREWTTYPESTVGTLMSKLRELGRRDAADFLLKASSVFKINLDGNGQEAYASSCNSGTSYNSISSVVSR

[22] = Induction of cell cycle arrest in human Mahlavu cells assessed as accumulation at G0/G1 phase at cytotoxic IC50 level after 48 hrs by propidium iodide staining based FACS method; type: functional
[23] = biological target: Ribosomal protein S6 kinase beta-1 (Homo sapiens) (UniProt P23443); test: Inhibition of S6K1 (unknown origin) assessed as remaining enzyme activity at 10 uM by radioactive [33P]-ATP filter binding assay
Ribosomal protein S6 kinase beta-1 (Homo sapiens), sequence (P23443 whole entry, looked up): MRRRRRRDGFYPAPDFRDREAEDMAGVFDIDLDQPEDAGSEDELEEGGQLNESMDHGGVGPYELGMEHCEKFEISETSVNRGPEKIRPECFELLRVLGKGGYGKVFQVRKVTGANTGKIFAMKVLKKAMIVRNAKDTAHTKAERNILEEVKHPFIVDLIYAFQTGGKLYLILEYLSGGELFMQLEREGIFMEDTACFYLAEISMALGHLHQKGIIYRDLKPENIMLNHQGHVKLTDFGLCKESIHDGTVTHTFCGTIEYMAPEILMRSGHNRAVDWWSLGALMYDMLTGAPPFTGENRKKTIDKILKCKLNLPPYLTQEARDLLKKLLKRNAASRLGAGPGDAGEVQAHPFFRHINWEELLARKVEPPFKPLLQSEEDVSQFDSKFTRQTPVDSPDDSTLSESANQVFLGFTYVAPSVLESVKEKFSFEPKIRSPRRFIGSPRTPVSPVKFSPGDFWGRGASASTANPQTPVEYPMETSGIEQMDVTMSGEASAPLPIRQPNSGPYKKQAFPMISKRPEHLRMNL

- Activity [1]: 84%
- Activity [2]: 100%
- Activity [3]: 111%
- Activity [6]: 100%
- Activity [7]: 103%
- Activity [9]: 104%
- Activity [10]: 90%
- Activity [11]: 92%
- Activity [13]: 113%
- Activity [14]: 98%
- Activity [15]: 95%
- Activity [17]: 114%
- Activity [18]: 88%
- Activity [19]: 85%
- Activity [20]: 98%
- Activity [23]: 88%
Structure (SMILES): Cc1ccc(-c2cc(C(=O)Nc3ccnc(Cl)c3)nn2-c2ccc3ccccc3n2)cc1
- Activity [4]: 11.1%
- IC50 [5]: 1.6 µM
- Activity [8]: 27.8%
- Activity [12]: 19.9%
- Activity [16]: 10.3%
- Activity [21]: 112%
- Activity [22]: 58.7%

— ChEMBL document CHEMBL3351385, “Synthesis and preliminary mechanistic evaluation of 5-(p-tolyl)-1-(quinolin-2-yl)pyrazole-3-carboxylic acid amides with potent antiproliferative activity on human cancer cell lines” (Eur J Med Chem, 2014)
